Data on 19 compounds can be found in ChEMBL document CHEMBL1138421, “Synthesis and antiproliferative activity of (2R,3R)-disubstituted tetrahydropyrans. Part 2: Effect of side chain homologation” (2007).

Molecules are shown by their SMILES. Some results are limits rather than exact numbers.

Common to all, as to format: functional
One experiment has as its system A2780. Nature of the experiment: Antiproliferative activity against human A2780 cells after 48 hrs by sulforhodamine B assay. As to conditions: A2780, 48 h. In short, it runs like this: (§1)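 Dose-response curves built per compound up to 100 μM maximum; percentage of growth (PG) computed, with GI₅₀, TGI and LC₅₀ taken as concentrations giving PG +50, 0 and −50. TGI and LC₅₀ reported only when below 100 μM. Values in μM, means of two to four experiments with standard deviation.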

The subject of another experiment is SW1573. Nature of the experiment: Antiproliferative activity against human SW1573 cells after 48 hrs by sulforhodamine B assay. The note with it: SW1573, 48 h; for CC50: read-out: LC50 (the source's name). In short, it runs like this: as §1
The test system of another experiment is WiDr. Description: Antiproliferative activity against human WiDr cells after 48 hrs by sulforhodamine B assay. In outline: as §1

Consider `CC(C)(C)[Si](C)(C)O[C@@H]1CCCO[C@@H]1COCCCO`, for which the GI50 in the experiment with A2780, in the experiment with SW1573 and in the experiment with WiDr was more than 100 µM throughout.

For `c1ccc([C@H]2OC[C@H]3OCCC[C@H]3O2)cc1`, the GI50 in the experiment on A2780, with SW1573 and with WiDr was more than 100 µM in each case.

On to `c1cc([C@H]2OC[C@H]3OCCC[C@H]3O2)nc([C@H]2OC[C@H]3OCCC[C@H]3O2)c1`, for which the GI50 in the experiment with A2780, with SW1573 and in the experiment on WiDr was more than 100 µM throughout.

With `C=C[C@H]1CCC[C@@H]([C@H]2COC(C)(C)O2)O1`, in the experiment with WiDr, the GI50 is more than 100 µM.

With `CC(C)(C)[Si](C)(C)O[C@@H]1CCCO[C@@H]1CO/C=C/C(=O)OCc1ccccc1`, the GI50 with A2780 worked out at 26 µM; in the experiment with SW1573 it was 26 µM; with WiDr, 37 µM.

On to `CC(C)(C)[Si](C)(C)O[C@@H]1CCCO[C@@H]1COCC(=O)OCc1ccccc1`, for which the values for the concentration for 50% growth inhibition (GI50) in the experiment on A2780, in the experiment on SW1573 and in the experiment on WiDr were 28 µM, 29 µM and 37 µM, respectively. This compound also yielded an LC50 (concentration giving 50% net cell kill) in the experiment with A2780 of 94 µM. The TGI worked out at 81 µM in the experiment on A2780, 85 µM in the experiment with SW1573 and 88 µM in the experiment on WiDr.

On to `O=C(COC[C@H]1OCCC[C@H]1O)OCc1ccccc1`, for which the GI50 in the experiment on A2780, in the experiment with SW1573 and with WiDr was more than 100 µM each time.

Turning to `O=C1COC[C@H]2OCCC[C@H]2O1`, the GI50 with A2780, in the experiment on SW1573 and with WiDr was more than 100 µM throughout.

Consider `COC(=O)CCOC[C@H]1OCCC[C@H]1O[Si](C)(C)C(C)(C)C`, for which the concentration for 50% growth inhibition (GI50) in the experiment with A2780, with SW1573 and with WiDr was more than 100 µM throughout.

In the case of `c1cc([C@H]2OC[C@H]3OCCC[C@H]3O2)ccc1[C@H]1OC[C@H]2OCCC[C@H]2O1`, the GI50 in the experiment on A2780, in the experiment on SW1573 and in the experiment with WiDr was more than 100 µM each time.

Take `CC(C)(C)[Si](C)(C)O[C@@H]1CCCO[C@@H]1CO/C=C/CO`: the GI50 in the experiment on A2780, in the experiment with SW1573 and with WiDr was more than 100 µM throughout.

As to `CC(C)(C)[Si](C)(C)O[C@@H]1CCCO[C@@H]1CO` (relative stereo), the GI50 in the experiment with A2780, in the experiment with SW1573 and in the experiment with WiDr was more than 100 µM in each case.

As for `COC(=O)/C=C/OC[C@H]1OCCC[C@H]1O[Si](C)(C)C(C)(C)C` (relative stereo), the GI50 in the experiment on A2780 was 30 µM; in the experiment with SW1573 it was 50 µM; in the experiment with WiDr it was 36 µM. For the same compound, total growth inhibition with A2780 (TGI) required 82 µM.

With `CC(C)(C)[Si](C)(C)O[C@H]1CCCO[C@@H]1CO` (relative stereo), the 50% growth inhibitory concentration (GI50) with A2780, with SW1573 and with WiDr was more than 100 µM each time.

As for `O=C(COC[C@H]1OCCC[C@@H]1O)OCc1ccccc1` (relative stereo), the GI50 with A2780, in the experiment on SW1573 and with WiDr was more than 100 µM in each case.

With `O=C1COC[C@H]2OCCC[C@@H]2O1` (relative stereo), the GI50 in the experiment with A2780, with SW1573 and in the experiment with WiDr was more than 100 µM in each case.

As for `C=CCOC[C@H]1OCCC[C@H]1O[Si](C)(C)C(C)(C)C` (relative stereo), in the experiment on A2780, growth was halved (GI50) at 15 µM, the LC50 (concentration giving 50% net cell kill) came to 68 µM and the TGI turned out to be 32 µM. Besides, in the experiment with SW1573, the GI50 was found to be 18 µM, the TGI was 39 µM and the CC50 was found to be 85 µM. Also, it took 88 µM to inhibit growth with WiDr by half (GI50).

On to `CC(C)(C)[Si](C)(C)O[C@@H]1CCCO[C@@H]1COCC(=O)O` (relative stereo), for which the GI50 in the experiment on A2780, with SW1573 and in the experiment with WiDr was more than 100 µM throughout.

As for `CC(C)(C)[Si](C)(C)O[C@H]1CCCO[C@@H]1COCC(=O)OCc1ccccc1` (relative stereo), in the experiment with A2780, the 50% growth inhibitory concentration (GI50) was determined as 17 µM, the LC50 (concentration giving 50% net cell kill) was found to be 74 µM and net growth stopped (TGI) at 36 µM. Also, in the experiment with SW1573, the GI50 worked out at 17 µM, the TGI was found to be 37 µM and the CC50 is 79 µM. In addition, in the experiment with WiDr, the GI50 is 28 µM and the concentration for total growth inhibition (TGI) turned out to be 91 µM.
